This passage reports Tm and folding enthalpy results from the array DNA melting data of Ke et al. (doi:10.1101/2024.01.08.574731).

A short description of data set [1]: melting temperature; fluorescence melt of hairpins on a sequencing array, two-state fit, raised by 9.35 °C to match UV melts. The settings on record: sodium 0.088 M. The method, boiled down: (§1)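 Hairpins were imaged by Cy3 fluorescence on a sequenced MiSeq flow cell with annealed Cy3 and quencher oligos, in 50 mM Na-HEPES pH 8.0, 25 mM NaCl, in 2.5 °C steps up to 60 °C. Bootstrapped two-state fits of normalised signals gave melting temperature and folding enthalpy. Four replicates were combined by inverse variance, and fitted temperatures were raised by 9.35 °C to match UV melts.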

Data set [2] is described as follows: folding enthalpy; higher = less favourable; fluorescence melt of hairpins on a sequencing array, two-state fit. The settings on record: sodium 0.088 M. The method, boiled down:
as §1

For GGATCACGAAAGTGTTCC (((.(((....))).))), the Tm in data set [1] was determined as 50.8 °C. In addition, in data set [2], the folding enthalpy is -34.3 kcal/mol.

Consider GCTGACTCGAAAGAGAGC (((..(((....)))))), for which the Tm in data set [1] stood at 31.6 °C. Moreover, in data set [2], the folding enthalpy is -14.6 kcal/mol.

Regarding GATCCTGGAAACAGGATC (((((((....))))))), in data set [1], the Tm amounted to 61.7 °C. The folding enthalpy in data set [2] is -44.4 kcal/mol.

In the case of GGAATCGAAAGATCTCC ((((((....))).))), in data set [1], the Tm was 30.8 °C. For the same sequence, the folding enthalpy in data set [2] is -18.4 kcal/mol.

Take GGAGCTGGAAACGGCTCC (((((.(....).))))): in data set [1], the Tm was 59.9 °C. In addition, the folding enthalpy in data set [2] is -48.2 kcal/mol.

Regarding AATGGGAAACCATT (((((....))))), the Tm in data set [1] came to 37.7 °C. Further, in data set [2], the folding enthalpy was -14.1 kcal/mol.

In the case of GATCATTATATGATC ((((((...)))))), the Tm in data set [1] amounted to 48.8 °C. For the same sequence, in data set [2], the folding enthalpy was -40.2 kcal/mol.

As to GCAGCCGAAAGGCGTTGC ((((((....)))..))), in data set [1], the Tm stood at 53.3 °C. In addition, the folding enthalpy in data set [2] was -13.8 kcal/mol.

Turning to GCGCCGCGAAAGCTCCGC (((..((....))..))), the Tm in data set [1] was 44.9 °C. Moreover, the folding enthalpy in data set [2] was -16.8 kcal/mol.

GTTGCAGAAATGCAAC ((((((....)))))): the Tm in data set [1] is 57.5 °C. In addition, the folding enthalpy in data set [2] was -35.3 kcal/mol.

As to GCTGACGAAAGTCAAGC ((((((....))).))), in data set [1], the Tm was 56.3 °C. In data set [2], the folding enthalpy was -28.8 kcal/mol.

With GTTGTGAAAACAAC (((((....))))), in data set [1], the Tm worked out at 50.5 °C. The folding enthalpy in data set [2] was -29.6 kcal/mol.

On to GGATATCGAAAGATCTCC (((.(((....))).))), for which the Tm in data set [1] stood at 39.1 °C. Further, the folding enthalpy in data set [2] is -30.9 kcal/mol.

On to GATCTGCTCCCAGATC ((((((....)))))), for which, in data set [1], the Tm came to 47.9 °C. Also, the folding enthalpy in data set [2] was -37.1 kcal/mol.

Consider GCAGAGCGAAAGCCCGGC ((.(.((....)).).)), for which the Tm in data set [1] turned out to be 44.8 °C. In addition, in data set [2], the folding enthalpy was -17.9 kcal/mol.

GCAGGGCGAAAGCATTGC (((..((....))..))): the Tm in data set [1] worked out at 53 °C. For the same sequence, the folding enthalpy in data set [2] is -19.6 kcal/mol.

With GGGCAGAAATGCCC (((((....))))), the Tm in data set [1] was found to be 65.2 °C. Besides, the folding enthalpy in data set [2] was -24 kcal/mol.

GATCGTACAACGATC ((((((...)))))): the Tm in data set [1] was 56.5 °C. For the same sequence, the folding enthalpy in data set [2] is -37.4 kcal/mol.

With GCGCGGCGAAAGCAGTGC ((.(.((....)).).)), the Tm in data set [1] came to 65.5 °C. In addition, in data set [2], the folding enthalpy is -29.1 kcal/mol.

Consider GATTCAGGAAACTGAACC (.(((((....))))).), for which the Tm in data set [1] is 31.4 °C. Also, the folding enthalpy in data set [2] is -17.4 kcal/mol.

Take GTGGGAGGAAACTCCCAC (((((((....))))))): the Tm in data set [1] was 67.2 °C. For the same sequence, the folding enthalpy in data set [2] was -32.1 kcal/mol.

Consider GTCTACGCGAAAGCGGAC (((..(((....)))))), for which, in data set [1], the Tm is 41.3 °C. In addition, the folding enthalpy in data set [2] was -12.7 kcal/mol.

As for GTGGGCGAAAGCCGTCAC ((((((....)))..))), the Tm in data set [1] amounted to 36.9 °C. Further, the folding enthalpy in data set [2] is -13.2 kcal/mol.

Turning to GAGCATGGAAACATGTTC ((.((((....)))).)), in data set [1], the Tm turned out to be 42.8 °C. Moreover, the folding enthalpy in data set [2] was -25.6 kcal/mol.

GGTAGTCGAAAGACCACC (((.(((....))).))): the Tm in data set [1] is 45.7 °C. The folding enthalpy in data set [2] is -24.7 kcal/mol.

Consider GTGGGGGGAAACCCCTAC ((.((((....)))).)), for which, in data set [1], the Tm was determined as 52.2 °C. Further, in data set [2], the folding enthalpy is -17.8 kcal/mol.

GCAGACGAAAGTCCATGC ((((((....)))..))): in data set [1], the Tm turned out to be 35.3 °C. In data set [2], the folding enthalpy is -16.5 kcal/mol.

Regarding GCCGAGGGAAACCCCAGC ((.(.((....)).).)), in data set [1], the Tm was found to be 25.2 °C. Besides, the folding enthalpy in data set [2] is -11.3 kcal/mol.

Take GCGGCGCGAAAGCGAAGC ((..(((....)))..)): in data set [1], the Tm turned out to be 68.1 °C. Also, in data set [2], the folding enthalpy is -29 kcal/mol.

With GGCTAGGGAAACCTGGTC (.(.(((....))).).), the Tm in data set [1] stood at 35.5 °C. Also, the folding enthalpy in data set [2] is -30.6 kcal/mol.

For the sequence GTATAACCGAAAGGTTAC (((..(((....)))))), in data set [1], the Tm was 31.8 °C. Moreover, in data set [2], the folding enthalpy was -11.4 kcal/mol.

With GAGGACGAAAGTCTCCTC ((((((....)))..))), the Tm in data set [1] amounted to 36.3 °C. In data set [2], the folding enthalpy is -14.9 kcal/mol.

For the sequence GATCGGCAGCCGATC ((((((...)))))), the Tm in data set [1] came out at 55.2 °C. In addition, the folding enthalpy in data set [2] is -50.7 kcal/mol.

As for GATCAGTATCTGATC ((((((...)))))), the Tm in data set [1] turned out to be 48.5 °C. For the same sequence, the folding enthalpy in data set [2] is -34.9 kcal/mol.

Consider GATCCCTGGCGGGATC ((((((....)))))), for which the Tm in data set [1] is 59.1 °C. Besides, in data set [2], the folding enthalpy was -37.2 kcal/mol.

Turning to GGGGAGGGAAACCTCCTC (.(((((....))))).), in data set [1], the Tm was 53.4 °C. Moreover, the folding enthalpy in data set [2] is -15.6 kcal/mol.

For GTGTTCACGAAAGTGCAC (((..(((....)))))), the Tm in data set [1] was found to be 42.3 °C. For the same sequence, the folding enthalpy in data set [2] was -20.7 kcal/mol.
